{"source": "PubChem BioAssay", "key": {"[1]": {"test": "hit retest on RPL19A-GFP reporter strain – cell-based, S. cerevisiae, flow cytometry, cherry picks, mother/daughter gates, confirmation (AID 2270;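 active = GFP response below 50% of the DMSO control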)", "conditions": "3 h, at 10 µM, stronger effect = lower value, 100 = same GFP as DMSO wells"}, "[2]": {"test": "yeast TOR pathway reporter LAP4-GFP change – cell-based, cherry picks, flow cytometry, mother/daughter gates, confirmation (AID 2271;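 active = GFP response above 150% of the DMSO control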;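 note: ratio of sample to DMSO plate mean so 100% equals DMSO level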)", "conditions": "S. cerevisiae LAP4-GFP strain, 3 h, at 10 µM, stronger effect = higher value", "outline": "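Material – Alexa Fluor 633-labelled Saccharomyces cerevisiae GFP-fusion strain, single-plex · Incubation – compound exposure 3 h at 30 °C, end-over-end rotation · Measured by – GFP by flow cytometry · Measure – median GFP fluorescence as percent of plate-mean DMSO wells · Control set – positive rapamycin (400 ng/mL), negative DMSO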"}, "[3]": {"test": "TOR pathway reporter MEP2-GFP, retest of hits – S. cerevisiae, flow cytometry GFP, cherry picks, confirmation (AID 2272;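 active = GFP response above 150% of the DMSO control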;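 note: ratio of well signal to plate DMSO mean so 100% equals DMSO level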)", "conditions": "S. cerevisiae MEP2-GFP strain, 3 h, at 10 µM, stronger effect = higher value"}, "[4]": {"test": "yeast AGP1-GFP fluorescence change, single-dose – cell-based, flow cytometry, S. cerevisiae, cherry picks, confirmation (AID 2273;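 active = GFP response above 150% of the DMSO level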;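 note: median GFP channel fluorescence over the whole cell population gate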)", "conditions": "S. cerevisiae AGP1-GFP strain, 3 h, at 10 µM"}, "[5]": {"test": "TOR pathway CIT2 reporter hit retest – S. cerevisiae, GFP fusion, cherry picks, mother/daughter gates, confirmation (AID 2274;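 active = GFP response above 150% of the DMSO level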)", "conditions": "S. cerevisiae CIT2-GFP strain, flow cytometry, 3 h, at 10 µM, stronger effect = higher value"}, "[6]": {"molecular_target": "Cell division control protein 42 homolog (Homo sapiens) (UniProt P60953)", "sequence (P60953 whole entry, looked up)": "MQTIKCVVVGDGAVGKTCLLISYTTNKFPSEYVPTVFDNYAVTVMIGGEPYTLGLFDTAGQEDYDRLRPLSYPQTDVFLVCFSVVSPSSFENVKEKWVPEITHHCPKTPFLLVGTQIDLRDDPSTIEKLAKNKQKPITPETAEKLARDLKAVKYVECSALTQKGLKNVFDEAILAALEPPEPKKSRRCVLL", "test": "inhibition of fluorescent GTP binding to constitutively active Cdc42 – biochemical, multiplex bead flow cytometry, Bodipy-FL-GTP, dose response (AID 1333;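 active = fitted half-maximal concentration within the tested dose range, moderate curve steepness, a statistically real signal drop, and little compound fluorescence or tag-binding interference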)", "conditions": "bead-based flow cytometry; series mostly up to 100 µM"}, "[7]": {"molecular_target": "Cell division control protein 42 homolog (Homo sapiens) (UniProt P60953)", "test": "inhibition of fluorescent GTP binding to wildtype Cdc42 – biochemical, multiplex bead flow cytometry, Bodipy-FL-GTP, dose response (AID 1334;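 active = fitted half-maximal concentration within the tested range, moderate curve steepness, significant signal drop, and little compound fluorescence or bead-linkage interference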)", "conditions": "bead-based flow cytometry, Bodipy-FL-GTP binding to GST-Cdc42; at 100 µM (top of the series)"}, "[8]": {"molecular_target": "Ras-related C3 botulinum toxin substrate 1 (Homo sapiens) (UniProt P63000)", "test": "inhibition of wildtype Rac1 nucleotide loading – biochemical, multiplex bead flow cytometry, dose response (AID 1340;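 active = dose curve with midpoint inside tested range, moderate steepness, plateau gap beyond fit error, low compound glow and bead-link interference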)", "conditions": "GST-Rac1 beads, Bodipy-FL-GTP binding; at 100 µM (top of the series)"}, "[9]": {"molecular_target": "GTPase HRas (Homo sapiens) (UniProt P01112)", "test": "blockade of GTP loading onto mutant Ras – biochemical, activated mutant, multiplex bead flow cytometry, dose response (AID 1341);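 note: GST-tagged constitutively activated Ras mutant immobilized on beads and multiplexed with other GTPases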", "conditions": "bead-based flow cytometry, Bodipy-FL-GTP binding; series mostly up to 100 µM"}, "[10]": {"test_system": "Ras-related protein Rab-7a (dog), GTP binding", "test": "blockers of fluorescent GTP binding to Rab7 – biochemical, wildtype, multiplex bead flow cytometry, dose response (AID 1336; call rule not given here)", "conditions": "bead-based flow cytometry; series mostly up to 100 µM"}, "[11]": {"conditions": "measured here: daughter cell gate"}, "[12]": {"conditions": "measured here: mother cell gate"}, "[13]": {"conditions": "measured here: daughter cell gate response"}, "[14]": {"conditions": "measured here: mother cell gate response"}}, "note": "For part of these data: Results with a measured potency or affinity are listed apart. Calls of active or inactive are those of the source.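 Rule for the calls, unless noted: active = dose-response curve with midpoint inside the tested range, moderate steepness, significant amplitude and little compound fluorescence or bead-attachment interference; inactive = the rest.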"}
{"smiles": "C[C@H](O)[C@H]1CC[C@H]2[C@@H]3CCC4=CC(=O)CC[C@]4(C)[C@H]3CC[C@]12C", "values": [{"measurement": "GFP response vs DMSO", "setting": "[1]", "result": "97.8% (inactive)"}, {"measurement": "GFP response vs DMSO", "setting": "[1]; [11]", "result": 93, "unit": "%"}, {"measurement": "GFP response vs DMSO", "setting": "[1]; [12]", "result": 99.6, "unit": "%"}, {"measurement": "GFP response relative to DMSO", "setting": "[2]", "result": "117% (inactive)"}, {"measurement": "GFP response relative to DMSO", "setting": "[2]; [13]", "result": 117, "unit": "%"}, {"measurement": "GFP response relative to DMSO", "setting": "[2]; [14]", "result": 120, "unit": "%"}, {"measurement": "GFP response vs DMSO", "setting": "[3]", "result": "95.7% (inactive)"}, {"measurement": "GFP response, % of DMSO", "setting": "[4]", "result": "93.7% (inactive)"}, {"measurement": "GFP response, % of DMSO", "setting": "[5]", "result": "96.5% (inactive)"}, {"measurement": "GFP response, % of DMSO", "setting": "[5]; [11]", "result": 89.9, "unit": "%"}, {"measurement": "GFP response, % of DMSO", "setting": "[5]; [12]", "result": 98.7, "unit": "%"}]}
{"smiles": "O=C1CN=C(c2ccccc2)c2cc(Br)ccc2N1Cc1cc(=O)n2ccccc2n1", "values": [{"measurement": "outcome", "setting": "[6]", "result": "inactive"}, {"measurement": "fluorescence, percent of control (lower = inhibition)", "setting": "[7]", "result": 47.5, "unit": "%"}, {"measurement": "GTP binding signal, raw median fluorescence (lower = inhibition) (MCF (arbitrary fluorescence units))", "setting": "[8]", "result": 216}, {"measurement": "outcome", "setting": "[9]", "result": "inactive"}]}
{"smiles": "Cc1sc(-n2c(C)cc(C=C3C(=O)NC(=O)NC3=O)c2C)c(C#N)c1C", "values": [{"measurement": "outcome", "setting": "[6]", "result": "inactive"}, {"measurement": "fluorescence, percent of control (lower = inhibition)", "setting": "[7]", "result": 27.5, "unit": "%"}, {"measurement": "GTP binding signal, raw median fluorescence (lower = inhibition) (MCF (arbitrary fluorescence units))", "setting": "[8]", "result": 199}, {"measurement": "outcome", "setting": "[9]", "result": "inactive"}]}
{"smiles": "O=C1NC(=S)N(Cc2ccco2)C(=O)/C1=C\\c1cccs1", "values": [{"measurement": "outcome", "setting": "[6]", "result": "inactive"}, {"measurement": "fluorescence, percent of control (lower = inhibition)", "setting": "[7]", "result": 54.7, "unit": "%"}, {"measurement": "outcome", "setting": "[10]", "result": "inactive"}, {"measurement": "GTP binding signal, raw median fluorescence (lower = inhibition) (MCF (arbitrary fluorescence units))", "setting": "[8]", "result": 167}, {"measurement": "outcome", "setting": "[9]", "result": "inactive"}]}
{"smiles": "C#C[C@]1(O)CC[C@H]2[C@@H]3CCC4=CC(=O)CC[C@]4(C)[C@H]3CC[C@@]21C", "values": [{"measurement": "GFP response vs DMSO", "setting": "[1]", "result": "97% (inactive)"}, {"measurement": "GFP response vs DMSO", "setting": "[1]; [11]", "result": 95.9, "unit": "%"}, {"measurement": "GFP response vs DMSO", "setting": "[1]; [12]", "result": 95.6, "unit": "%"}, {"measurement": "GFP response relative to DMSO", "setting": "[2]", "result": "103% (inactive)"}, {"measurement": "GFP response relative to DMSO", "setting": "[2]; [13]", "result": 102, "unit": "%"}, {"measurement": "GFP response relative to DMSO", "setting": "[2]; [14]", "result": 101, "unit": "%"}, {"measurement": "GFP response vs DMSO", "setting": "[3]", "result": "107% (inactive)"}, {"measurement": "GFP response, % of DMSO", "setting": "[4]", "result": "95.4% (inactive)"}, {"measurement": "GFP response, % of DMSO", "setting": "[5]", "result": "95.5% (inactive)"}, {"measurement": "GFP response, % of DMSO", "setting": "[5]; [11]", "result": 97.2, "unit": "%"}, {"measurement": "GFP response, % of DMSO", "setting": "[5]; [12]", "result": 92.6, "unit": "%"}]}
{"smiles": "O=c1[nH]c(=S)[nH]c(O)c1N=Nc1ccc(S(=O)(=O)N2CCc3ccccc32)cc1", "values": [{"measurement": "outcome", "setting": "[6]", "result": "inactive"}, {"measurement": "fluorescence, percent of control (lower = inhibition)", "setting": "[7]", "result": 44.9, "unit": "%"}, {"measurement": "outcome", "setting": "[10]", "result": "inactive"}, {"measurement": "GTP binding signal, raw median fluorescence (lower = inhibition) (MCF (arbitrary fluorescence units))", "setting": "[8]", "result": 312}, {"measurement": "outcome", "setting": "[9]", "result": "inactive"}]}
{"smiles": "Cc1nn(Cc2ccccc2)c(Cl)c1C(=O)O", "values": [{"measurement": "fluorescence, percent of control (lower = inhibition)", "setting": "[7]", "result": 45.4, "unit": "%"}, {"measurement": "GTP binding signal, raw median fluorescence (lower = inhibition) (MCF (arbitrary fluorescence units))", "setting": "[8]", "result": 270}, {"measurement": "outcome", "setting": "[9]", "result": "inactive"}]}
{"smiles": "CCOC(=O)c1c(NC(=O)c2c(N)n(CCCOC)c3nc4ccccc4nc23)sc2c1CCCC2", "values": [{"measurement": "outcome", "setting": "[6]", "result": "inactive"}, {"measurement": "fluorescence, percent of control (lower = inhibition)", "setting": "[7]", "result": 77.3, "unit": "%"}, {"measurement": "outcome", "setting": "[10]", "result": "inactive"}, {"measurement": "GTP binding signal, raw median fluorescence (lower = inhibition) (MCF (arbitrary fluorescence units))", "setting": "[8]", "result": 151}, {"measurement": "outcome", "setting": "[9]", "result": "inactive"}]}
{"smiles": "CCn1nc(/C=C/c2ccccc2)nc2c(=O)n(C)c(=O)nc1-2", "values": [{"measurement": "outcome", "setting": "[10]", "result": "inactive"}, {"measurement": "GTP binding signal, raw median fluorescence (lower = inhibition) (MCF (arbitrary fluorescence units))", "setting": "[8]", "result": 195}, {"measurement": "outcome", "setting": "[9]", "result": "inactive"}]}
